Results published in ChEMBL document CHEMBL1136626, “Discovery of novel and selective IKK-beta serine-threonine protein kinase inhibitors. Part 1” (Bioorg Med Chem Lett, 2003).

Legend:
A549 = assay: In vitro concentration required to inhibit the TNF-alpha-induced RANTES production in A549 human lung epithelium cell line; format: functional, cell-based
Procedure, shortened: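 A549 human lung epithelial cells grown in D-MEM with 10% FCS, penicillin/streptomycin and 2 mM glutamine. Cells (4×10⁴/well) pretreated 1 h with compound or vehicle (0.1% DMSO), then stimulated with 100 ng/mL TNF-α for 24 h. RANTES in supernatants measured by quantitative sandwich fluorescent immunoassay.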

[1] = molecular target: T1, Inhibitor of nuclear factor kappa-B kinase subunit beta (Homo sapiens, UniProt O14920); assay: In vitro inhibitory concentration required against recombinant human IkB kinase beta (IKK-beta)
T1 sequence (O14920 whole entry): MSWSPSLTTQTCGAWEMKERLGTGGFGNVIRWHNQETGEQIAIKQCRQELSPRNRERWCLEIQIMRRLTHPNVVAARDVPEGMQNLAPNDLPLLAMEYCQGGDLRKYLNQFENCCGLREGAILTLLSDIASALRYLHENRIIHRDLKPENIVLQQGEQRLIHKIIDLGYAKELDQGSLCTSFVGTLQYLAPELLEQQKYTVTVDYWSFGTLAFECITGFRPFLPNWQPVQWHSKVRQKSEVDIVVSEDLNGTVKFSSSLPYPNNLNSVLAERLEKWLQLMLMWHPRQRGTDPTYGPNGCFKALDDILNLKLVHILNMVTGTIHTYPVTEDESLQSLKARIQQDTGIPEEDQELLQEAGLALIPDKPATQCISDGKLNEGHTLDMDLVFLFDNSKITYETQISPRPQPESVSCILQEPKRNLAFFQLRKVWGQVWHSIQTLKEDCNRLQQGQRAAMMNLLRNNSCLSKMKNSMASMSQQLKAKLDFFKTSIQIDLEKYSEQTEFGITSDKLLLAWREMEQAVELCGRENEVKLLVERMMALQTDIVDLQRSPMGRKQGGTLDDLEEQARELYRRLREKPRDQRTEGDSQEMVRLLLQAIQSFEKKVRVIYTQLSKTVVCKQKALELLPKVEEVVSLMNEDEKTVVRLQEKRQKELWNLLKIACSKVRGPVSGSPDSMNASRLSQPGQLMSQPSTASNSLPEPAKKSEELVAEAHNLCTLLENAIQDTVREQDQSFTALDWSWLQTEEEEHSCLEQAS
Procedure, shortened: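 Recombinant His-tagged human IKK-β from baculovirus-infected insect cells, final […], with biotinylated GST-IκBα(1-54) substrate (final 0.2) in Tris-HCl pH 7.6 buffer with MgCl₂, DTT, Na₃VO₄ and BSA; DMSO final 0.25%. Started with ATP plus [γ-³³P]ATP, 2 h at rt, stopped with EDTA. Substrate captured on streptavidin plates, washed, counted by scintillation.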

HEK293 = assay: In vitro inhibition of NF-kappaB-Luciferase in HEK293 cell line; format: functional, cell-based; conditions: Homo sapiens
[2] = molecular target: T2, Inhibitor of nuclear factor kappa-B kinase subunit alpha (Homo sapiens, UniProt O15111); assay: Inhibition of human IKK-alpha
T2 sequence (O15111 whole entry): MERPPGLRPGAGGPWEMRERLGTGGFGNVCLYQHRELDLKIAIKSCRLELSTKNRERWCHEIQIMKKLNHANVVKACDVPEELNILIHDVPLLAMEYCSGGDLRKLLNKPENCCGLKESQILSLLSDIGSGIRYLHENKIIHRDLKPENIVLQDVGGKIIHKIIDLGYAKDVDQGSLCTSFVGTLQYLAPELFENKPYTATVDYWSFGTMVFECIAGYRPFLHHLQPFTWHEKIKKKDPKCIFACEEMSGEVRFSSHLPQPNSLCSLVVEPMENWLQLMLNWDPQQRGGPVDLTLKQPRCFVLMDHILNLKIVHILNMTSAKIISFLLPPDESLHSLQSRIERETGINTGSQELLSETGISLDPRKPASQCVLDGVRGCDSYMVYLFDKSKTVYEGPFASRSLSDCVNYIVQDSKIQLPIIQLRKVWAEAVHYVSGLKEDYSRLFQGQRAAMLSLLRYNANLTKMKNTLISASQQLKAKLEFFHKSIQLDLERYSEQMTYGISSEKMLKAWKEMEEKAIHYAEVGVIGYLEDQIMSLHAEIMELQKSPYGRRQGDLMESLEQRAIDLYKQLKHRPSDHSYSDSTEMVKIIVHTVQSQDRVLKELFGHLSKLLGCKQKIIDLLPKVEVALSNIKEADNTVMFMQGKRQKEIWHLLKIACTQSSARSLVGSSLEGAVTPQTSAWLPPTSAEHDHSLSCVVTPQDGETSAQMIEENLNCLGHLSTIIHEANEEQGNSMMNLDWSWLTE

Jurkat = assay: In vitro inhibition of anti-CD3/anti-CD28-I induced IL-2 release in Jurkat T-cells; format: functional, cell-based; conditions: Homo sapiens
Mus musculus [3] = assay: In vivo LPS-induced TNF-alpha production in mice after ip administration (30 min pretreatment); format: functional
Procedure, shortened: (§1)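 Eight-week-old female BALB/c mice given 200 (per mouse) LPS ip in saline. Compound dosed ip 30 min before LPS, or po in 10% cremophor/saline 60 min before. Blood taken under pentobarbital anaesthesia 90 min after LPS. Plasma TNFα measured by ELISA; mean of 5 mice per group used to calculate percent reduction versus LPS controls; ED₅₀ reported.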

Mus musculus [4] = assay: In vivo LPS-induced TNF-alpha production in mice after oral administration (60 min pretreatment); format: functional; procedure, shortened: as §1
Mus musculus [5] = organism: Mus musculus; assay: In vitro inhibition of IgE in mouse B-cells; format: functional, cell-based
[6] = molecular target: Tyrosine-protein kinase SYK (Homo sapiens, UniProt P43405); assay: Inhibition of human Syk
[7] = molecular target: T3, Dual specificity mitogen-activated protein kinase kinase 4 (Homo sapiens, UniProt P45985); assay: Inhibition of human mitogen-activated protein kinase kinase 4 (MKK4)
T3 sequence (P45985 whole entry): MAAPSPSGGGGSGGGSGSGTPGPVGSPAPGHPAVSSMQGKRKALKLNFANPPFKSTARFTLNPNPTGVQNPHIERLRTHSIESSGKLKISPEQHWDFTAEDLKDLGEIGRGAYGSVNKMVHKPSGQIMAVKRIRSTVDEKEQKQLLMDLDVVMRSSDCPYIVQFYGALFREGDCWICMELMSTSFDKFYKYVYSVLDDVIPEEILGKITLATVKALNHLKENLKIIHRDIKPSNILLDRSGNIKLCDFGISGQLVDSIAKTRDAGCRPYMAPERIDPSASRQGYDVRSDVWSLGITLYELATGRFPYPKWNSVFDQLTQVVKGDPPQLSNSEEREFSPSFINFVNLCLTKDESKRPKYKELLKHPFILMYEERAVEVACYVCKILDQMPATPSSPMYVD

PBMC = assay: In vitro inhibition TNF-alpha release in human Peripheral blood mononuclear cells (PBMC); format: functional, cell-based
[8] = molecular target: T2, Inhibitor of nuclear factor kappa-B kinase subunit alpha; assay: Inhibition of human IKK-alpha kinase

N#Cc1c(-c2cccc(N)c2)cc(-c2ccccc2O)nc1N
IC50 (A549): > 50 µM
IC50 [1]: 20 µM

N#Cc1c(-c2cccc(NC(=O)CCCC(=O)O)c2)cc(-c2ccccc2O)nc1N
IC50 (A549): > 50 µM
IC50 [1]: 1.4 µM

COc1ccccc1-c1cc(-c2cccc(NC(=O)C(O)CCC(=O)O)c2)c(C#N)c(N)n1 (stereo not drawn)
IC50 (A549): > 50 µM
IC50 [1]: > 20 µM

N#Cc1c(-c2ccc(NC(=O)CCCC(=O)O)cc2)cc(-c2ccccc2O)nc1N
IC50 (A549): > 50 µM
IC50 [1]: 0.5 µM

N#Cc1c(-c2ccc(C(=O)NCCN3CCCCC3)cc2)cc(-c2ccccc2O)nc1N
IC50 (A549): > 50 µM
IC50 [1]: 0.6 µM

N#Cc1c(-c2cccc(NC(=O)C(N)CC(=O)O)c2)cc(-c2ccccc2O)nc1N (stereo not drawn)
IC50 (A549): 15 µM
IC50 [1]: 0.6 µM

N#Cc1c(-c2ccc(NC(=O)CCN3CCCCC3)cc2)cc(-c2ccccc2O)nc1N
IC50 (A549): > 50 µM
IC50 [1]: 1 µM

Cc1c(-c2ccccc2O)nc(N)c(C#N)c1-c1cccc(NC(=O)C(O)CCC(=O)O)c1 (stereo not drawn)
IC50 (A549): > 50 µM
IC50 [1]: > 20 µM

Cc1cccc(O)c1-c1cc(-c2cccc(NC(=O)C(O)CCC(=O)O)c2)c(C#N)c(N)n1 (stereo not drawn)
IC50 (A549): > 50 µM
IC50 [1]: > 20 µM

N#Cc1c(-c2cccc(NC(=O)C3CCC(=O)O3)c2)cc(-c2ccccc2O)nc1N (stereo not drawn)
IC50 (A549): 8 µM
IC50 (HEK293): 8 µM
IC50 [2]: > 20 µM
IC50 [1]: 1.5 µM
IC50 (Jurkat): 15 µM
ED50 (Mus musculus [3]): 10 mg/kg
ED50 (Mus musculus [4]): > 30 mg/kg
IC50 (Mus musculus [5]): 0.35 µM
IC50 [6]: > 20 µM
IC50 [7]: > 20 µM
IC50 (PBMC): 10 µM

COc1cccc(O)c1-c1cc(-c2cccc(NC(=O)C(O)CCC(=O)O)c2)c(C#N)c(N)n1 (stereo not drawn)
IC50 (A549): > 50 µM
IC50 [1]: 2 µM

N#Cc1c(-c2cccc(NC(=O)CCN3CCCCC3)c2)cc(-c2ccccc2O)nc1N
IC50 (A549): 7 µM
IC50 [1]: 0.6 µM
IC50 [8]: 20 µM
ED50 (Mus musculus [3]): < 0.03 mg/kg
ED50 (Mus musculus [4]): 2 mg/kg
IC50 [6]: > 20 µM
IC50 [7]: > 20 µM

COc1ccc(O)c(-c2cc(-c3cccc(NC(=O)C(O)CCC(=O)O)c3)c(C#N)c(N)n2)c1 (stereo not drawn)
IC50 (A549): > 50 µM
IC50 [1]: 5.3 µM

N#Cc1c(-c2cccc(C(=O)NCCN3CCCCC3)c2)cc(-c2ccccc2O)nc1N
IC50 (A549): 15 µM
IC50 [1]: 1.8 µM

COCC(=O)Nc1cccc(-c2cc(-c3ccccc3O)nc(N)c2C#N)c1
IC50 (A549): > 50 µM
IC50 [1]: 1.4 µM

N#Cc1c(-c2cccc(NC(=O)C(O)CCC(=O)O)c2)cc(-c2cc(Cl)ccc2O)nc1N (stereo not drawn)
IC50 (A549): > 50 µM
IC50 [1]: 5.5 µM

N#Cc1c(-c2cccc(NC(=O)CN3CCCCC3)c2)cc(-c2ccccc2O)nc1N
IC50 (A549): 15 µM
IC50 [1]: 3 µM

N#Cc1c(-c2cccc(NC(=O)CC(N)C(=O)O)c2)cc(-c2ccccc2O)nc1N (stereo not drawn)
IC50 (A549): 35 µM
IC50 [1]: 0.6 µM

N#Cc1c(-c2ccc([N+](=O)[O-])cc2)cc(-c2ccccc2O)nc1N
IC50 (A549): > 50 µM
IC50 [1]: > 20 µM

N#Cc1c(-c2ccc(C(=O)O)cc2)cc(-c2ccccc2O)nc1N
IC50 (A549): > 50 µM
IC50 [1]: 0.7 µM

CN(C)c1ccc(-c2cc(-c3ccccc3O)nc(N)c2C#N)cc1
IC50 (A549): > 50 µM
IC50 [1]: > 20 µM

N#Cc1c(-c2cccc(NC(=O)C(O)CCC(=O)O)c2)cc(-c2cc(F)ccc2O)nc1N (stereo not drawn)
IC50 (A549): > 50 µM
IC50 [1]: 1.7 µM

N#Cc1c(-c2cccc(NC(=O)C(O)CCC(=O)O)c2)cc(-c2ccc(O)cc2)nc1N (stereo not drawn)
IC50 (A549): > 50 µM
IC50 [1]: > 20 µM

N#Cc1c(-c2ccccc2C(=O)O)cc(-c2ccccc2O)nc1N
IC50 (A549): > 50 µM
IC50 [1]: 0.7 µM

N#Cc1c(-c2ccccc2C(=O)NCCN2CCCCC2)cc(-c2ccccc2O)nc1N
IC50 (A549): 6 µM
IC50 [1]: 0.5 µM

N#Cc1c(-c2cccc(NC(=O)C(O)CCC(=O)[O-])c2)cc(-c2ccccc2O)nc1N.[Na+] (stereo not drawn)
IC50 (A549): 20 µM
IC50 [1]: 0.9 µM
ED50 (Mus musculus [3]): 1.3 mg/kg
ED50 (Mus musculus [4]): 18.7 mg/kg

N#Cc1c(-c2cccc(C(=O)O)c2)cc(-c2ccccc2O)nc1N
IC50 (A549): > 50 µM
IC50 [1]: 2.5 µM

N#Cc1c(-c2cccc(NC(=O)C(O)CCC(=O)O)c2)cc(-c2ccccc2)nc1N (stereo not drawn)
IC50 (A549): > 50 µM
IC50 [1]: > 20 µM

CC(=O)Nc1nc(-c2ccccc2O)cc(-c2cccc(NC(=O)CCN3CCCCC3)c2)c1C#N
IC50 (A549): 30 µM
IC50 [1]: 15 µM

Cl.N#Cc1c(-c2ccc(N3CCCC3)c(NC(=O)CCN3CCCCC3)c2)cc(-c2ccccc2O)nc1N
IC50 (A549): 0.8 µM
IC50 [1]: 1 µM
ED50 (Mus musculus [3]): 0.8 mg/kg
ED50 (Mus musculus [4]): 10.1 mg/kg

CN(C)c1ccc(-c2cc(-c3ccccc3O)nc(N)c2C#N)cc1NC(=O)CCN1CCCCC1.Cl
IC50 (A549): 8 µM
IC50 [1]: 0.8 µM
ED50 (Mus musculus [3]): 0.6 mg/kg

N#Cc1c(-c2cccc(NC(=O)CCN3CCCCC3)c2)cc(-c2cccc(O)c2)nc1N
IC50 (A549): 10 µM
IC50 [1]: > 20 µM

N#Cc1c(-c2cccc(NC(=O)CCN3CCCCC3)c2)cc(-c2ccccc2O)nc1O
IC50 (A549): > 50 µM
IC50 [1]: > 20 µM

CCN(CC)c1nc(-c2ccccc2O)cc(-c2cccc(NC(=O)CCN3CCCCC3)c2)c1C#N
IC50 [1]: > 20 µM

N#Cc1c(-c2ccc(N3CCCCC3)c(NC(=O)CCN3CCCCC3)c2)cc(-c2ccccc2O)nc1N
IC50 (A549): 5 µM
IC50 [1]: 2.5 µM
